Results on 19 molecules are retold here after ChEMBL document CHEMBL4706570, “Structure-activity relationship studies and bioactivity evaluation of 1,2,3-triazole containing analogues as a selective sphingosine kinase-2 inhibitors” (Eur J Med Chem, 2020).

pIC50, pKi: −log10 of the molar value. Calls of active or inactive are those of the source. The rule behind the calls is not given here.

As a reminder, the pIC50 is −log10 of the IC50, conventionally taken in molar units. In general, inhibition refers to how much of the control response was suppressed. One may read the pKi as the negative decadic logarithm of the Ki, by convention in mol/L.

For experiment [1], the target named is T1, Sphingosine kinase 2 (Homo sapiens, UniProt Q9NRA0).
T1 sequence (Q9NRA0 whole entry): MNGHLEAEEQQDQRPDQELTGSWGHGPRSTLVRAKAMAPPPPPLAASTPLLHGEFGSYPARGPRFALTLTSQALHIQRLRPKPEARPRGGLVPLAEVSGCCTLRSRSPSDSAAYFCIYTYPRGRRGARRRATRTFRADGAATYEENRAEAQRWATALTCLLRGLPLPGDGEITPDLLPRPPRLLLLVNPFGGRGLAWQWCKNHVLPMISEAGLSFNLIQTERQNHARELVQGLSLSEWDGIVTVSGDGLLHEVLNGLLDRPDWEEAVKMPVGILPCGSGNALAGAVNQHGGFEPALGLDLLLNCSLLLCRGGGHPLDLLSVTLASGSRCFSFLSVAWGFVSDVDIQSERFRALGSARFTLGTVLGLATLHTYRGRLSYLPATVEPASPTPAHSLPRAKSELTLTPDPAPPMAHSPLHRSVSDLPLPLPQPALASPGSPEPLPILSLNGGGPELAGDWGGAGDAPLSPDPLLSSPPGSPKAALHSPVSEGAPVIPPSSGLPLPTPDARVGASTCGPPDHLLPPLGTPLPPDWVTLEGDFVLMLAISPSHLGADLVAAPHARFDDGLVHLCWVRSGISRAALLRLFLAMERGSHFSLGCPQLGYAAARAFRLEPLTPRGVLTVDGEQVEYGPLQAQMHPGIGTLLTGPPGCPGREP
In words: Inhibition of recombinant human N-terminal His-tagged SphK2 (2 to 654 residues) expressed in baculovirus infected Sf21 cells using d-erythro-sphingosine as substrate incubated for 1 hr by ADP-Glo assay.

In experiment [2] the target is T2, Sphingosine kinase 2 (Homo sapiens) (UniProt Q9NRA0).
T2 sequence (whole entry): T1 sequence (Q9NRA0 whole entry)
In words: Inhibition of recombinant human N-terminal His-tagged SphK2 (2 to 654 residues) expressed in baculovirus infected Sf21 cells at 125 uM using d-erythro-sphingosine as substrate incubated for 1 hr by ADP-Glo assay relative to control. (In general: In ADP-Glo the light output rises with the ADP produced.)

For experiment [3], the system named is U-251. Nature of the experiment: Cytotoxicity against human U-251MG cells assessed as reduction in cell viability at 125 uM incubated for 24 hrs by Hoechst 33258 and PI staining based imaging analysis. In kind it is functional. Put shortly: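 U-251 MG glioblastoma cells grown in RPMI-1640 with 10% FBS, 1 mM sodium pyruvate and 1x Pen-Strep at 37 °C, 5% CO2. Seeded at 3000 cells/well, left about 16 h, then medium replaced with fresh medium containing 125 µM compound for 24 h. Stained with Hoechst 33258 for total cells and propidium iodide for apoptotic cells. Triplicate, S.E. reported.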

Experiment [4] addresses T1, Sphingosine kinase 2. In words: Inhibition of recombinant human Flag-tagged SphK2 transfected in HEK293 cells using d-erythro-sphingosine as substrate by [gamma32P]-ATP based assay.
For experiment [5], the target named is Sphingosine kinase 1 (Homo sapiens, UniProt Q9NYA1). In words: Inhibition of recombinant human Flag-tagged SphK1 transfected in HEK293 cells using d-erythro-sphingosine as substrate by [gamma32P]-ATP based assay.
Sphingosine kinase 1, sequence (Q9NYA1 whole entry): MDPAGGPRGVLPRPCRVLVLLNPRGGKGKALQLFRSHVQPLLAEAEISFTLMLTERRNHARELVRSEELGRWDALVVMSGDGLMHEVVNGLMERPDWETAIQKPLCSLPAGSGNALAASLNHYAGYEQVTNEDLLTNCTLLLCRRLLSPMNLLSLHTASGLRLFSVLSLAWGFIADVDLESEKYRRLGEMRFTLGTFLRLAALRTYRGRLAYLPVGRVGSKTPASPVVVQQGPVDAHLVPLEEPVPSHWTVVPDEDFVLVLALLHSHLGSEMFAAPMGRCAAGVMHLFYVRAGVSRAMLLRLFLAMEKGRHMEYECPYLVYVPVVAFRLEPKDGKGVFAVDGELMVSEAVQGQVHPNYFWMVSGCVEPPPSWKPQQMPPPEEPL

In the case of `N=C(N)N1CCC[C@H]1c1nc(-c2ccc(Cn3cc(C4CC4)nn3)cc2)no1`, the pIC50 in experiment [1] was 6.61. The inhibition in experiment [2] was above 50%.

For `Cn1cc(-c2cn(Cc3ccc(-c4noc(C5(C(=N)N)CC5)n4)cc3)nn2)cn1`, the inhibition entry in experiment [3] is “Active”. For the same molecule, in experiment [2], the inhibition was above 50%. Consider `N=C(N)N1CCC[C@H]1c1nc(-c2ccc(Cn3cc(-c4ccccn4)nn3)cc2)no1`, for which, in experiment [2], the inhibition is above 50%. As for `CCCCc1cn(Cc2ccc(-c3noc([C@@H]4CCCN4C(=N)N)n3)cc2)nn1`, in experiment [1], the pIC50 was 6.60. Also, the inhibition in experiment [2] was above 50%. Take `COc1ccc(-c2cn(Cc3ccc(-c4noc(C[C@@H]5CCCN5C(=N)N)n4)cc3)nn2)cc1`: the inhibition result in experiment [3] is “Active”. For the same molecule, the inhibition in experiment [2] is above 50%. The corresponding values for `N=C(N)N1CCC[C@H]1Cc1nc(-c2ccc(Cn3cc(-c4ccccc4)nn3)cc2)no1` are “Active” and above 50%. The like results for `N=C(N)C1(c2nc(-c3ccc(Cn4cc(-c5ccccc5)nn4)cc3)no2)CC1` were, in that order, “Active” and above 50%. Regarding `N=C(N)N1CCC[C@H]1c1nc(-c2ccc(Cn3cc(-c4ccc(C(F)(F)F)cc4)nn3)cc2)no1`, the inhibition result in experiment [3] was “Active”. Also, in experiment [1], the pIC50 was 6.44. Further, in experiment [2], the inhibition is above 50%. `N=C(N)N1CCC[C@H]1Cc1nc(-c2ccc(Nc3nc(-c4cccc(C(F)(F)F)c4)cs3)cc2)no1`: the pIC50 in experiment [1] is 6.55. In addition, in experiment [2], the inhibition was above 50%. Take `O=C(NCc1ccncc1)C12CC3CC(C1)CC(c1ccc(Cl)cc1)(C3)C2` [ABC-294640]: the inhibition at 125 µM in experiment [3] came to 50%. Take `Cn1cc(-c2cn(Cc3ccc(-c4noc(C[C@@H]5CCCN5C(=N)N)n4)cc3)nn2)cn1`: the inhibition in experiment [2] is above 50%. `N=C(N)N1CCC[C@H]1Cc1nc(-c2ccc(Cn3cc(-c4ccc(C(F)(F)F)cc4)nn3)cc2)no1`: the inhibition entry in experiment [3] was “Active”. In the case of `Cc1ccc(S(=O)(=O)Nc2cccc(/C=N/c3ccccc3NS(=O)(=O)c3ccc(C)cc3)c2)cc1`, the pKi is 5.16 in experiment [4] and 4.57 in experiment [5].

With `COc1ccc(-c2cn(Cc3ccc(-c4noc([C@@H]5CCCN5C(=N)N)n4)cc3)nn2)cc1`, in experiment [3], the inhibition entry is “Active”. Further, the pIC50 in experiment [1] was 6.58. For the same molecule, the inhibition in experiment [2] is above 50%. Turning to `N=C(N)N1CCC[C@H]1c1nc(-c2ccc(Cn3cc(-c4cccs4)nn3)cc2)no1`, the pIC50 in experiment [1] was 6.16. For the same molecule, the inhibition in experiment [2] was above 50%. Take `N=C(N)C1(c2nc(-c3ccc(Cn4cc(C5CC5)nn4)cc3)no2)CC1`: in experiment [2], the inhibition was above 50%. On to `N=C(N)N1CCC[C@H]1c1nc(-c2ccc(Cn3cc(-c4ccc(F)cc4)nn3)cc2)no1`, for which, in experiment [1], the pIC50 was 6.41. In addition, the inhibition in experiment [2] is above 50%.

Consider `N=C(N)N1CCC[C@H]1Cc1nc(-c2ccc(Cn3cc(-c4ccccn4)nn3)cc2)no1`, for which, in experiment [2], the inhibition is above 50%. Still for that read-out and setting: then `N=C(N)N1CCC[C@H]1c1nc(-c2ccc(Cn3cc(-c4ccccc4)nn3)cc2)no1`, with above 50%.
